Active and inactive are the calls of the source. No cut-off for these calls is given here.
Experiments:
Triticum aestivum [1] = assay: Post-emergence herbicidal activity against Triticum aestivum (wheat) at 50 mol/ha measured 10 days post compound application; assay type: functional, organism-based
Summary of the method: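 Post-emergence greenhouse test on T. aestivum, set up identically to the pre-emergence test: sterilized sand flats at near-neutral pH, application at 6.4–19.6 kg/ha in acetone/DMSO/water-based vehicles, and reduction of plant parameters versus untreated control scored on a 0–4 scale. Atrazine 2.5 kg/ha was the positive control. Duplicate; ANOVA.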

Triticum aestivum [2] = assay: Pre-emergence herbicidal activity against Triticum aestivum (wheat) assessed as germination seeds level at 50 mol/ha relative to untreated control; assay type: functional
Summary of the method: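 Pre-emergence greenhouse assay on T. aestivum sown in sterilized sand in celled flats, with the medium near neutral pH. Compound was applied in acetone/H₂O, DMSO/H₂O, acetone/DMSO or acetone/DMSO/H₂O/Tween 80 at 6.4–19.6 kg/ha. Percentage of germinated seeds was calculated against untreated control. Atrazine (2.5 kg/ha, 12 mol/ha) was the positive control. Run in duplicate; ANOVA.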

Triticum aestivum [3] = assay: Pre-emergence herbicidal activity against Triticum aestivum (wheat) assessed as reduction in radicular weight at 50 mol/ha relative to untreated control; assay type: functional
Summary of the method: (§1)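 Wheat was grown in sterilized sand flats at near-neutral pH and treated pre-emergence at 6.4–19.6 kg/ha in acetone-, DMSO- or Tween 80-containing vehicles. Length of first leaf, aerial weight and radicular weight were compared with untreated control and scored 4 (100–80% reduction), 3 (79–50%), 2 (49–20%), 1 (19–1%) or 0 (increase). Atrazine 2.5 kg/ha was the positive control. Duplicate runs; ANOVA.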

Triticum aestivum [4] = assay: Pre-emergence herbicidal activity against Triticum aestivum (wheat) assessed as reduction in length of the first leaf at 50 mol/ha relative to untreated control; assay type: functional; summary of the method: as §1
Triticum aestivum [5] = assay: Pre-emergence herbicidal activity against Triticum aestivum (wheat) assessed as reduction in aerial weight at 50 mol/ha relative to untreated control; assay type: functional; summary of the method: as §1
Triticum aestivum [6] = assay: Stimulation of plant growth parameters in Triticum aestivum (wheat) assessed as increase in aerial weight at 50 mol/ha; assay type: functional, organism-based; summary of the method: as §1
Triticum aestivum [7] = assay: Stimulation of plant growth parameters in Triticum aestivum (wheat) assessed as increase in radicular weight at 50 mol/ha; assay type: functional, organism-based; summary of the method: as §1
Triticum aestivum [8] = assay: Stimulation of plant growth parameters in Triticum aestivum (wheat) assessed as increase in length of the first leaf at 50 mol/ha; assay type: functional, organism-based
Summary of the method: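 Pre-emergence greenhouse whole-plant test on T. aestivum L. Seeds were grown in sterilized sand in celled flats, with the medium near neutral pH. Compound was applied in acetone/H₂O, DMSO/H₂O, acetone/DMSO or acetone/DMSO/H₂O/Tween 80 vehicle, at 6.4–19.6 kg/ha by weight. Length of first leaf was compared with untreated control, with a score of 0 marking an increase. Atrazine at 2.5 kg/ha was the positive control. Run in duplicate and analysed by ANOVA.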

SMILES | Activity (Triticum aestivum [1]) | Activity (Triticum aestivum [2]) | Activity (Triticum aestivum [3]) | Activity (Triticum aestivum [4]) | Activity (Triticum aestivum [5]) | Activity (Triticum aestivum [6]) | Activity (Triticum aestivum [7]) | Activity (Triticum aestivum [8])
[O-][n+]1onc2ccccc21 [BENZO[C][1,2,5]OXADIAZOLE 1-OXIDE] | inactive | 100% | inactive | inactive | inactive |  |  | 
COC(=O)N/N=C/c1c(-c2ccccc2)no[n+]1[O-] |  | 100% | 2% | 2% |  | Active |  | 
CCCCCCNC(=O)N/N=C/c1no[n+]([O-])c1C |  | 95% | 3% | 3% | 4% |  |  | 
COc1ccc(NCc2c(-c3ccccc3)no[n+]2[O-])cc1 |  | 100% | 1% | 1% | 1% |  |  | 
O=C(c1ccc2c(c1)no[n+]2[O-])N1CCOCC1 |  | 100% | 3% | 3% | 3% |  |  | 
O=C(NCCc1ccccc1)N/N=C/c1ccc2c(c1)no[n+]2[O-] |  | 100% | 2% | 2% | 2% |  |  | 
O=Cc1ccc2no[n+]([O-])c2c1 [6-FORMYLBENZO[C][1,2,5]OXADIAZOLE1-OXIDE] |  | 100% |  | 2% | 1% |  | Active | 
Cc1ccc2no[n+]([O-])c2c1 [6-METHYLBENZO[C][1,2,5]OXADIAZOLE1-OXIDE] |  | 100% | 3% | 3% | 3% |  |  | 
O=C1c2ccccc2C(=O)N1Cc1c(-c2ccccc2)no[n+]1[O-] |  | 100% | 1% |  |  | Active |  | Active
[O-][n+]1onc(-c2ccccc2)c1CN1CCN(c2ncccn2)CC1 | inactive | 100% | inactive | inactive | inactive |  |  | 
O=C(Nc1ccc(Cl)cc1)c1ccc2c(c1)no[n+]2[O-] |  | 96% | 4% | 3% | 3% |  |  | 
Cc1c(C=O)no[n+]1[O-] |  | 100% | 1% | 1% |  | Active |  | 
Cc1c(/C=N/NC(N)=O)no[n+]1[O-] |  | 89% | 3% |  | 4% |  |  | 
[O-][n+]1onc(-c2ccccc2)c1CNc1ccc(Cl)cc1 |  | 100% | 1% | 1% | 1% |  |  | 
NC(=S)N/N=C/c1c(-c2ccccc2)no[n+]1[O-] |  | 100% | 3% | 2% |  | Active |  | 
COC(=O)N/N=C/c1ccc2c(c1)[n+]([O-])c(C)c(C)[n+]2[O-] |  | 100% |  |  |  | Active | Active | Active
[O-][n+]1onc(-c2ccccc2)c1CNc1ccc(Br)cc1 |  | 100% | 1% | 2% | 1% |  |  | 
O=C(O)c1ccc2no[n+]([O-])c2c1 | inactive | 100% | 1% | 1% | 1% |  |  | 
COCCNC(=O)c1ccc2c(c1)no[n+]2[O-] |  | 100% | 1% | 2% | 1% |  |  | 
Cc1c(C)[n+]([O-])c2cc(/C=N/NC(=O)NCCc3ccccc3)ccc2[n+]1[O-] |  | 100% | 1% |  |  | Active |  | Active
COC(=O)N/N=C/c1no[n+]([O-])c1C |  | 15% |  | 3% | 3% |  | Active | 
COC(=O)N/N=C/c1ccc2c(c1)no[n+]2[O-] |  | 75% | 3% | 1% | 1% |  |  | 
COC(=O)N/N=C/c1ccc2nonc2c1 |  | 100% |  |  |  | Active | Active | Active
CCCCNC(=O)c1ccc2c(c1)no[n+]2[O-] |  | 46% | 3% | 3% | 3% |  |  | 
[O-][n+]1onc(-c2ccccc2)c1CCl | inactive | 100% | 1% | 1% | 1% |  |  | 
Cc1c(/C=N/NC(N)=S)no[n+]1[O-] |  | 92% | 4% |  | 4% |  |  | 
O=Cc1c(-c2ccccc2)no[n+]1[O-] |  | 100% | 1% | 1% |  | Active |  | 

Reference: ChEMBL document CHEMBL3044699, “Synthesis and herbicidal activity of N-oxide derivatives” (2000)
